Source: PubChem (several laboratories)
Only some compounds are listed: those with a hit (about 12% of all), similar ones and a draw of the others.
Diaphorase act: diaphorase activation or chemical reduction counter-screen. activation factor at 20 µM. AID 1229. Diaphorase/resazurin coupled assay, resorufin fluorescence, 16 min; stronger effect = higher value; 1 = vehicle wells, 0 = NADH-free wells. hit rate 0.005% among 190,000;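 active means diaphorase activity raised at least twofold by the compound at 20 µM; inactive means activation factor below 2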
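Assay system: Purified diaphorase enzyme from Clostridium kluyveri | Amount: Enzyme 0.07 U/mL final | Dosing: Compound 20 µM once, DMSO 1% | Timing: 16 min reaction at room temperature | Detection: Fluorescence, excitation 544 nm and emission 590 nm | Evaluation: Higher resorufin formation from activation or reduction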
ROMK primary: human ROMK K+ channel modulation, primary screen; P48048; Tet-inducible ROMK, thallium flux fluorescence; actives lie on both sides; B-score at 10 µM; hit rate 2% among 130,000;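 active means signal ratio slope over the read window, or its plate-corrected B-score, at least 3 SD from the plate mean, either direction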;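 further: B-score of the F/F0 ratio slope over 7 to 12 s after thallium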
Target sequence (P48048 whole entry, looked up): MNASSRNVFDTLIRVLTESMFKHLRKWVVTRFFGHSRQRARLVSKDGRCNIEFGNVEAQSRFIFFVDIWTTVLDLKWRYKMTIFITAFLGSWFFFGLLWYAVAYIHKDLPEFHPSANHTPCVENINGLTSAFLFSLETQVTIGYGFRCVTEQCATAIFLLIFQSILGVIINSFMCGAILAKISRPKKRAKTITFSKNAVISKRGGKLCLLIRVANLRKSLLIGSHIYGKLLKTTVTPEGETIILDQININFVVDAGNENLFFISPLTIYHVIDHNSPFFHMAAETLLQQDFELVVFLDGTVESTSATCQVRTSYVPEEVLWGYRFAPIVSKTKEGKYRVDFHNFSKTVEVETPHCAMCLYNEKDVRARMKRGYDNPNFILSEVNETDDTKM
L major viab: inhibitors of Leishmania major promastigote growth | Leishmania major promastigotes, resazurin fluorescence viability | inhibition, % at 10 µM | hit rate 9% among 200,000; in the data active means inhibition above about 50%;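 further: promastigotes grown with compound for 44 hours at 28 °C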
KCC2 mod: KCC2 (human) Cl- transport modulation; Q9H2X9; KCC2 cells, thallium flux FluoZin-2 fluorescence; B-score of Tl+ flux slope (higher = more flux/activation; lower = inhibition) at 10 µM; hit rate 2.2% among 190,000; AID 1456;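 active means thallium flux slope and its plate-corrected score both differing from the plate sample mean at a set confidence after two filtering rounds, in either direction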;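 further: slope of fluorescence scaled to starting intensity during 10 to 20 s after thallium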
Diaphorase inh: counter-screen for diaphorase-based assays: diaphorase inhibitors and chemical oxidizers | hit rate 0.69% among 190,000 | inhibition, % at 20 µM | diaphorase resazurin-to-resorufin fluorescence, NADH, 16 min; bacterial (C. kluyveri) enzyme, not human;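 active means primary screen inhibition at 20 µM above a set limit, cut at about 50% in these data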;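 further: plate controls were DMSO with full reaction for no effect and wells lacking NADH for full effect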
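System: Diaphorase enzyme from Clostridium kluyveri | Amount: Enzyme working solution with 0.14 U/mL diaphorase | Benchmarks: No-NADH positive control and DMSO neutral control | Signal: Fluorescence of resorufin formed from resazurin, Ex 544/Em 590 nm | Schedule: 16-min room-temperature incubation before reading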
WT yeast gro inh: growth inhibition of WT yeast, mitochondrial fusion screen | mitochondrial fusion phenotypic screen, WT strain | inhibition, % at 10 µM | hit rate 2.1% among 190,000; in the data active means inhibition above about 58%; tested in S. cerevisiae
KCC2 secondary: KCC2 (human) modulation, secondary assay | normalised thallium flux (F/F0 slope) at 10 µM | AID 1713 | hit rate 15% among 3,700 | HEK293-KCC2, thallium flux, FluoZin2 fluorescence; stronger effect = higher value | shares compounds with KCC2 mod;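 active means thallium flux slope above the same plate's solvent-only control mean plus 3 SD; inconclusive means the two replicate wells disagree; inactive means no significant difference from solvent-only control wells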
KCC2 bumet counter: bumetanide-insensitive thallium flux in KCC2 cells with ouabain, counter-screen; AID 1714; HEK293-KCC2 + bumetanide/ouabain, thallium flux FluoZin2; stronger effect = higher value; hit rate 49% among 3,700; shares compounds with KCC2 mod; normalized thallium flux at 10 µM;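 active means thallium entry rate above the same plate's blocked-transporter control wells by more than 3 SD; inconclusive means the two repeat wells disagree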;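 further: raw slope of fluorescence over initial fluorescence between 10 and 20 s after thallium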
KCC2 sec2: confirmation of human KCC2 transport modulators | shares compounds with KCC2 mod | HEK293-KCC2, thallium flux FluoZin2 fluorescence; actives lie on both sides; F/F0 rise rate, 10–20 s post-thallium | normalized thallium flux at 10 µM | hit rate 23% among 3,700;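 active means thallium flux slope more than 3 SD above or below the plate's solvent-only control mean, mostly below; inconclusive means the two repeat wells disagreed; inactive means no significant shift from solvent-only controls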;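 further: raw slope with 0.1% DMSO as baseline and bumetanide as block control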
HEK counter1: parental HEK flux effect, counter-screen. shares compounds with KCC2 mod. HEK293 parental cells, thallium flux FluoZin2, ouabain; baseline-ratio fluorescence slope, 10–20 s after thallium. thallium flux rate (normalised fluorescence) at 10 µM. hit rate 46% among 3,700;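 active means thallium flux rate significantly above the same plate's solvent-only control wells, beyond their mean plus 3 SD; inconclusive means the two replicate wells gave conflicting results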
KCC2 ouabain: confirmation of human KCC2 modulators with ouabain | HEK293-KCC2, thallium flux FluoZin2 fluorescence; bidirectional: low = inhibitor, high = activator | shares compounds with KCC2 mod | AID 1717 | hit rate 48% among 3,700 | raw Tl+ flux slope (below DMSO = inhibition, above = activation) at 10 µM;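 active means thallium flux slope beyond 3 SD from same-plate DMSO control mean in most replicates, usually higher, sometimes lower; inconclusive means repeat tests gave conflicting results; inactive means no significant difference from controls in most replicates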;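 further: slope of initial-normalized fluorescence between seconds 10 and 20 after thallium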
HEK counter2: counter-screen for KCC2 modulators: effect in parental HEK293 cells | shares compounds with KCC2 mod | hit rate 33% among 3,700 | AID 1718 | thallium flux slope at 10 µM | thallium flux FluoZin-2 fluorescence slope;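 active means thallium flux slope above the same plate's solvent-control mean plus 3 SD in both duplicate wells; inconclusive means duplicate wells that disagreed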;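 further: run without ouabain in cells lacking the KCC2 cotransporter; slope of fluorescence scaled to its starting value between 10 and 20 s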
The depositor's hits bear a star; ? = inconclusive; . = not tested or not shown.

SMILES	Diaphorase act	ROMK primary	L major viab	KCC2 mod	Diaphorase inh	WT yeast gro inh	KCC2 secondary	KCC2 bumet counter	KCC2 sec2	HEK counter1	KCC2 ouabain	HEK counter2
COc1cccc2sc(NNC(=O)C3COc4ccccc4O3)nc12 (centres undefined)	0.9	-0.44	15	20*	13	-1	0.021*	0.03*	?	0.019*	0.026*	0.021*
CCN1C(=O)/C(=C2\C=Cc3cc(C)ccc3N2CC)OC1=S	0.9	1.5	2	-0.93	11	-4	.	.	.	.	.	.
CCOC(=O)N1CCN(c2ccc(O)cc2)CC1	0.8	-0.15	7	0.28	21	-5	.	.	.	.	.	.
CC/C(Cc1ccccc1)=N/NC(=O)c1cccc(Br)c1	0.9	-0.78	-10	9.2*	7	2	0.0072	0.01*	0.031	0.016*	0.022	0.015*
Cc1ccc2sc(NNC(=O)C3COc4ccccc4O3)nc2c1C (centres undefined)	1	-1.4	45	6.5*	3	67*	0.008	0.042*	0.032	0.017*	?	0.012*
Cc1onc(-c2c(F)cccc2Cl)c1C(=O)Nc1cccc(S(=O)(=O)NCc2ccco2)c1	0.8	0.27	18	-0.46	20	-17	.	.	.	.	.	.
Cc1cc2oc(=O)cc(CN3CCOCC3)c2cc1C	0.9	-0.26	-3	6.9*	6	0	0.0062	0.0053	0.026*	0.0076	0.018	0.011
CCc1ccc(NC(=O)CC2C(=O)Nc3c2c(=O)n(C)c(=O)n3C)cc1 (centres undefined)	1	.	-5	-0.43	5	-6	.	.	.	.	.	.
O=C(/C=C/c1ccc(F)cc1)NC(=S)N1CCN(c2ccccn2)CC1	.	.	.	21*	.	.	0.0076	0.019*	0.031	0.013*	?	0.013*
Cc1ccc(COc2ccccc2-c2cc(C(=O)N/N=C/c3cccnc3)[nH]n2)cc1	.	.	.	-5.5*	.	.	0.0064	0.0055	?	?	0.012*	0.011
O=C(Oc1cccc2cccnc12)c1cccc(-n2cnnn2)c1	1	.	-6	-0.45	4	8	.	.	.	.	.	.
Cc1cc2nnc(SCC(=O)Nc3cc(S(=O)(=O)N4CCOCC4)ccc3Cl)n2c2ccccc12	0.5	.	11	-4.7*	48	-1	0.0057	?	0.024*	0.0057*	0.013*	0.0082*
Cc1ccc(N2C(=O)C3C(c4ccccc4)N4CCCN4C3(C)C2=O)cc1 (centres undefined)	0.9	.	-6	1.2	5	-11	.	.	.	.	.	.
COCCNC(=O)CCCC(=O)NCCOC	0.9	.	-10	0.42	8	16	.	.	.	.	.	.
NC(=S)N=Nc1c(O)n(Cc2ccccc2)c2ccccc12	0.9	.	-6	8.8*	6	-6	0.0074	0.0083*	0.034	0.011*	?	?
Cc1ccccc1NC(=O)c1ccc(-c2ccc(Cl)cc2Cl)o1	0.8	0.13	39	.	20	57	.	.	.	.	.	.
CCCC(c1nnnn1CC1CCCO1)N1CCN(c2nc3ccccc3s2)CC1 (centres undefined)	0.9	.	94*	-3.8*	6	6	0.0063	0.004	0.027	0.0068	0.013*	0.0089
Cc1ccc(NC(=O)C(=O)NNC(=O)c2ccccc2C)cc1Cl	0.9	.	2	46*	12	10	0.048*	0.11*	0.052*	?	0.087*	0.043*
Cn1c(C(=O)NCCCN2CCc3ccccc3C2)cc2c(=O)n(C)c3ccccc3c21	0.7	.	50	.	31	0	0.0058	0.0054	0.023*	0.0078	?	0.012
CS(=O)(=O)N1CCN(C(=O)c2cc(-c3ccncc3)nc3ccc(Cl)cc23)CC1	0.9	1.5	6	.	12	-4	.	.	.	.	.	.
Cc1c(-n2c(SCC(=O)O)nnc2-c2ccccc2Cl)c(=O)n(-c2ccccc2)n1C	1.1	.	-8	0.046	-12	3	0.0091	0.0054	0.032	0.0076	0.02	?
C/C(N)=C(/C#N)C(=O)CSc1nc2ccccc2c(=O)n1Cc1ccc(F)cc1	.	.	.	95*	.	.	?	0.071*	0.053*	0.064*	0.061*	0.056*
Fc1cccc(COc2ccccc2C(=S)N2CCCC2)c1	0.9	0.24	20	-1.1	10	57	.	.	.	.	.	.
COc1cc(C(=O)NNC(=S)NC(=O)c2ccc(Cl)cc2)cc(OC)c1OC	0.4	0.42	10	13*	61*	-1	0.017*	0.028*	0.038	0.017*	0.033*	0.012*
CN(CCCn1c(=S)[nH]c2ncccc2c1=O)Cc1ccccc1	0.9	.	20	15*	14	-13	?	0.057*	0.036	0.022*	0.057*	0.014*
SMILES	Diaphorase act	ROMK primary	L major viab	KCC2 mod	Diaphorase inh	WT yeast gro inh	KCC2 secondary	KCC2 bumet counter	KCC2 sec2	HEK counter1	KCC2 ouabain	HEK counter2
CC(C)[C@H](NS(=O)(=O)c1ccc2c(c1)OCCO2)C(=O)OCC(=O)Nc1cc(Cl)ccc1Cl	0.8	.	15	-0.45	19	37	.	.	.	.	.	.
Cc1ccc(C(=O)Nc2ccc(C(=O)N3CCCCC3C)cc2)cc1 (centres undefined)	1	-0.77	3	-0.34	-1	8	.	.	.	.	.	.
Cc1sc2ncn(CC(=O)OC(C)C)c(=O)c2c1C	0.9	-0.052	-4	-0.14	14	-16	.	.	.	.	.	.
COc1ccc(S(=O)(=O)N(C)c2ccc(C(N)=O)cc2)cc1	0.9	-0.12	-6	-0.23	9	1	.	.	.	.	.	.
Cc1ccccc1OCC(=O)NNC(=O)CCN1C(=O)c2ccccc2C1=O	1	-0.018	-5	-3.9*	0	13	0.0068	0.0056	0.023*	0.0078	?	0.011
O=C(O)/C=C/C(=O)Nc1ccc(N2CCOCC2)nc1N1CCOCC1	.	0.44	.	-0.14	.	.	.	.	.	.	.	.
O=C(NC(=S)Nc1ccc(N2CCOCC2)c(Cl)c1)c1cccs1	0.7	.	-6	.	31	31	0.025*	0.058*	?	0.017*	0.028*	0.017*
Oc1ccccc1-c1csc(-c2ccccc2)n1	0.7	-0.17	-1	0.02	30	33	.	.	.	.	.	.
C=CCSc1ncnc2sc(C)c(C)c12	0.8	.	54*	4.8*	20	7	0.011	0.023*	0.034	0.013*	0.025	0.013*
